Reference: ChEMBL document CHEMBL1125681, “Specific anti-HIV-1 "acyclonucleosides" which cannot be phosphorylated: synthesis of some deoxy analogues of 1-[(2-hydroxyethoxy)methyl]-6-(phenylthio)thymine” (J Med Chem, 1991)

Key:
MT4 [1] = experiment: Concentration of compound required to reduce the viability of mock infected MT-4 cells against HIV-1 by 50%; format: functional; conditions: Homo sapiens
Summary of the method: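 Mock-infected MT-4 cells were exposed to the compound, and viability was measured. CC50 is the concentration that lowers the viability of these uninfected cells by 50%. Values are means (± standard deviation or range) from at least two separate experiments.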

MT4 [2] = experiment: Concentration of compound required to achieve 50% protection of MT-4 cells against HIV-1 virus induced cytopathic effect; format: functional, cell-based; conditions: Homo sapiens
Summary of the method: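 HIV-1-infected MT-4 cells, scored for protection against virus-induced cytopathic effect. EC50 is the concentration protecting 50% of cells, given as the mean (± standard deviation or range) of at least two separate experiments.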

[3] = CC50/EC50 ratio expressed as selectivity index(SI); format: functional
Summary of the method: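 Ratio of two MT-4 values from this work. CC50 is the concentration that reduces the viability of mock-infected MT-4 cells by 50%. EC50 is the concentration giving 50% protection of HIV-1-infected MT-4 cells against virus cytopathic effect. Both are means (± standard deviation or range) of at least two separate experiments.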

Row | SMILES | CC50 (MT4 [1]) [µM] | EC50 (MT4 [2]) [µM] | Ratio [3]
1 | COCCOCn1c(Sc2ccccc2)c(C)c(=O)[nH]c1=O | 299 | 8.7 | 34
2 | CCOCn1c(Sc2ccccc2)c(C)c(=O)[nH]c1=O | 231 | 0.33 | 700
3 | CCOCn1c(Sc2ccccc2)c(CC)c(=O)[nH]c1=O | 161 | 0.019 | 8500
4 | CCc1c(Sc2ccccc2)n(COCc2ccccc2)c(=O)[nH]c1=O | 34 | 0.0059 | 5800
5 | Cc1c(Sc2ccccc2)n(COCCCl)c(=O)[nH]c1=O | 196 | 1.5 | 131
6 | Cc1c(Sc2ccccc2)n(COCCO)c(=O)[nH]c1=O [HEPT] | > 500 | 6.5 | > 77
7 | Cc1c(Sc2ccccc2)n(COCCF)c(=O)[nH]c1=O | 209 | 1.1 | 190
8 | Cc1cn([C@H]2C[C@H](N=[N+]=[N-])[C@@H](CO)O2)c(=O)[nH]c1=O [ZIDOVUDINE] |  | 0.003 | 2600
9 | Cc1c(Sc2ccccc2)n(COCc2ccccc2)c(=O)[nH]c1=O | 95 | 0.088 | 1080
10 | Cc1c(Sc2ccccc2)n(COCCN=[N+]=[N-])c(=O)[nH]c1=O | 186 | 5.8 | 32
11 | CCc1c(Sc2ccccc2)n(COCCO)c(=O)[nH]c1=O |  | 0.12 | 
12 | Cc1c(Sc2ccccc2)n(COCCOCc2ccccc2)c(=O)[nH]c1=O | 45 | > 20 | < 2.3
